Laboratory results from ChEMBL document CHEMBL2384906, “Biological activity, design, synthesis and structure activity relationship of some novel derivatives of curcumin containing sulfonamides” (Eur J Med Chem, 2013).
Values after ≈ are worked out from the molar mass of the structure shown. Active and inactive are the calls of the source. The calls are words filed in the database; no cut-off is given here.

Key:
Pseudomonas aeruginosa [1] = assay: Antimicrobial activity against Pseudomonas aeruginosa ATCC 15499 after 24 hrs by broth micro serial dilution method; format: functional
Method in brief: (§1)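 This was broth microdilution in autoclaved Mueller-Hinton broth. 150 µL of compound per well was serially diluted […], and 50 µL of test organism was added. Plates were incubated 24 h at 37 °C and optical density was read.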

Salmonella typhi [2] = assay: Antimicrobial activity against Salmonella typhi ATCC 23564 after 24 hrs by broth micro serial dilution method; format: functional, Salmonella enterica subsp. enterica serovar Typhi
Escherichia coli [3] = assay: Antimicrobial activity against Escherichia coli ATCC 35218 after 24 hrs by broth micro serial dilution method; format: functional; method in brief: as §1
Pseudomonas aeruginosa [4] = assay: Antimicrobial activity against Pseudomonas aeruginosa ATCC 15499 assessed as diameter of inhibition zone at 80 uM after 24 hrs by Kirby -Baur disc diffusion method; format: functional
Method in brief: (§2)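 Kirby-Bauer disc diffusion was used. Acetone stocks (160 µM) were serially doubled down to 80, 40 and 20 µM. 4 µL of each went onto 5 mm sterile paper discs, which were dried 30 min at 50 °C. Inoculum was 1.5 × 10⁸ CFU/mL diluted to 3 × 10² CFU/mL, and 50 µL was spread on Mueller-Hinton agar. After 24 h at 37 °C the inhibition-zone diameter was measured. Ciprofloxacin served as positive control.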

Bacillus cereus [5] = assay: Antimicrobial activity against Bacillus cereus MTCC 7350 assessed as diameter of inhibition zone at 80 uM after 24 hrs by Kirby -Baur disc diffusion method; format: functional; method in brief: as §2
Staphylococcus aureus [6] = assay: Antimicrobial activity against Staphylococcus aureus ATCC 11632 assessed as diameter of inhibition zone at 80 uM after 24 hrs by Kirby -Baur disc diffusion method; format: functional; method in brief: as §2
Salmonella typhi [7] = assay: Antimicrobial activity against Salmonella typhi ATCC 23564 assessed as diameter of inhibition zone at 80 uM after 24 hrs by Kirby -Baur disc diffusion method; format: functional; conditions: for diameter of the inhibition zone (DIZ): Salmonella enterica subsp. enterica serovar Typhi
Staphylococcus aureus [8] = assay: Antimicrobial activity against Staphylococcus aureus ATCC 11632 after 24 hrs by broth micro serial dilution method; format: functional; method in brief: as §1
Bacillus cereus [9] = assay: Antimicrobial activity against Bacillus cereus MTCC 7350 after 24 hrs by broth micro serial dilution method; format: functional; method in brief: as §1
Escherichia coli [10] = assay: Antimicrobial activity against Escherichia coli ATCC 35218 assessed as diameter of inhibition zone at 80 uM after 24 hrs by Kirby -Baur disc diffusion method; format: functional; method in brief: as §2
Salmonella typhi [11] = assay: Antimicrobial activity against Salmonella typhi ATCC 23564 assessed as diameter of inhibition zone at 40 uM after 24 hrs by Kirby -Baur disc diffusion method; format: functional; conditions: Salmonella enterica subsp. enterica serovar Typhi
QG-56 = assay: Cytotoxicity against human QG56 cells after 24 hrs by MTT assay; format: functional, cell-based
Method in brief: (§3)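 The MTT assay seeded 5 × 10⁴ cells per well and grew them 24 h in RPMI 1640 with compound at 2.5–200 µM. Medium without cells was the blank and adriamycin the positive control. MTT was added for 4 h at 37 °C, formazan was solubilised, and absorbance was read at 570 nm. IC50 is the concentration that cuts viability 50% against untreated cells.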

Trichoderma viride [12] = assay: Antifungal activity against Trichoderma viride MTCC 1107 assessed as zone of inhibition at 20 uM after 48 hrs by disc diffusion method; format: functional; conditions: MTCC 1107, 48 h, read-out: IZ
Method in brief: (§4)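 Spores from 4-day potato dextrose agar cultures, suspended in sterile water at 1.5 × 10⁵ CFU/mL. 0.2 mL was spread on potato dextrose agar. 5 mm filter-paper discs soaked with test compound were laid on the lawn. Incubation was 48 h at 28 °C, then the inhibition zone was measured in mm. Fluconazole was the positive control and acetone the negative control.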

HeLa = assay: Cytotoxicity against human HeLa cells after 24 hrs by MTT assay; format: functional, cell-based; method in brief: as §3
Aspergillus niger [13] = assay: Antifungal activity against Aspergillus niger MTCC 1108 assessed as zone of inhibition at 80 uM after 48 hrs by disc diffusion method; format: functional; method in brief: as §4
Aspergillus flavus [14] = assay: Antifungal activity against Aspergillus flavus MTCC 1021 after 48 hrs; format: functional
Salmonella typhi [15] = assay: Antimicrobial activity against Salmonella typhi ATCC 23564 assessed as diameter of inhibition zone at 20 uM after 24 hrs by Kirby -Baur disc diffusion method; format: functional; conditions: Salmonella enterica subsp. enterica serovar Typhi
Curvularia lunata [16] = assay: Antifungal activity against Curvularia lunata MTCC 581 after 48 hrs; format: functional; conditions: MTCC 581, 48 h
Curvularia lunata [17] = assay: Antifungal activity against Curvularia lunata MTCC 581 assessed as zone of inhibition at 20 uM after 48 hrs by disc diffusion method; format: functional; conditions: MTCC 581, 48 h, read-out: IZ; method in brief: as §4
Mus musculus = assay: Antiinflammatory activity in mouse assessed as inhibition of carrageenan-induced increase in paw volume at 200 mg/kg administered 1 hr prior to carrageenan challenge measured after 3 hrs relative to control; format: functional
Method in brief: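 Mice were fasted 2 h and placed in groups of five. Controls received saline i.p. Phenylbutazone was given at 100 mg/kg i.p., curcumin at 200 mg/kg i.p., and derivatives at 200 mg/kg. After 1 h, 0.1 mL of 1% carrageenan in saline was injected subplantar into the right hind paw. Paw volume was followed by plethysmometer for 3 h, and % inhibition was calculated as (Vc − Vt)/Vc × 100.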

HCT-116 = assay: Cytotoxicity against human HCT116 cells after 24 hrs by MTT assay; format: functional, cell-based; method in brief: as §3
Curvularia lunata [18] = assay: Antifungal activity against Curvularia lunata MTCC 581 assessed as zone of inhibition at 40 uM after 48 hrs by disc diffusion method; format: functional; conditions: MTCC 581, 48 h, read-out: IZ; method in brief: as §4
Escherichia coli [19] = assay: Antimicrobial activity against Escherichia coli ATCC 35218 assessed as diameter of inhibition zone at 40 uM after 24 hrs by Kirby -Baur disc diffusion method; format: functional; conditions: ATCC 35218, 24 h, read-out: DIZ; method in brief: as §2
Aspergillus niger [20] = assay: Antifungal activity against Aspergillus niger MTCC 1108 after 48 hrs; format: functional
HepG2 = assay: Cytotoxicity against human HepG2 cells after 24 hrs by MTT assay; format: functional, cell-based; method in brief: as §3
Trichoderma viride [21] = assay: Antifungal activity against Trichoderma viride MTCC 1107 assessed as zone of inhibition at 40 uM after 48 hrs by disc diffusion method; format: functional; conditions: MTCC 1107, 48 h, read-out: IZ; method in brief: as §4
Trichoderma viride [22] = assay: Antifungal activity against Trichoderma viride MTCC 1107 assessed as zone of inhibition at 80 uM after 48 hrs by disc diffusion method; format: functional; conditions: MTCC 1107, 48 h, read-out: IZ; method in brief: as §4
Escherichia coli [23] = assay: Antimicrobial activity against Escherichia coli ATCC 35218 assessed as diameter of inhibition zone at 20 uM after 24 hrs by Kirby -Baur disc diffusion method; format: functional; conditions: ATCC 35218, 24 h, read-out: DIZ; method in brief: as §2
Aspergillus flavus [24] = assay: Antifungal activity against Aspergillus flavus MTCC 1021 assessed as zone of inhibition at 80 uM after 48 hrs by disc diffusion method; format: functional; method in brief: as §4
Trichoderma viride [25] = assay: Antifungal activity against Trichoderma viride MTCC 1107 after 48 hrs; format: functional; conditions: MTCC 1107, 48 h
Curvularia lunata [26] = assay: Antifungal activity against Curvularia lunata MTCC 581 assessed as zone of inhibition at 80 uM after 48 hrs by disc diffusion method; format: functional; conditions: MTCC 581, 48 h, read-out: IZ; method in brief: as §4
[27] = Salmonella enterica, ATCC 23564, 24 h

## COc1ccc(NS(=O)(=O)c2ccc(N)cc2)nn1 [SULFAMETHOXYPYRIDAZINE]
Pseudomonas aeruginosa [1]; ATCC 15499, 24 h
  MIC: > 160 µM
Salmonella typhi [2]; [27]
  MIC: > 160 µM
Escherichia coli [3]; ATCC 35218, 24 h
  MIC: > 160 µM
Pseudomonas aeruginosa [4]
  diameter of the inhibition zone (DIZ): inactive
Bacillus cereus [5]
  diameter of the inhibition zone (DIZ): inactive
Staphylococcus aureus [6]
  diameter of the inhibition zone (DIZ): inactive
Salmonella typhi [7]
  diameter of the inhibition zone (DIZ): inactive
Staphylococcus aureus [8]; ATCC 11632, 24 h
  MIC: > 80 µM
Bacillus cereus [9]; MTCC 7350, 24 h
  MIC: > 160 µM
Escherichia coli [10]
  diameter of the inhibition zone (DIZ): inactive

## COc1cc(/C=C/c2nn(-c3ccccc3)c(/C=C/c3ccc(O)c(OC)c3)c2/N=N/c2ccc(S(=O)(=O)Nc3ccccn3)cc2)ccc1O
Salmonella typhi [11]
  diameter of the inhibition zone (DIZ): inactive
QG-56
  IC50: 100 µM
Trichoderma viride [12]
  zone of inhibition at 20 µM: 10 mm
Pseudomonas aeruginosa [1]; ATCC 15499, 24 h
  MIC: > 80 µM
HeLa
  IC50: 50 µM
Aspergillus niger [13]
  inhibition zone (IZ): inactive
Salmonella typhi [2]; [27]
  MIC: > 80 µM
Escherichia coli [3]; ATCC 35218, 24 h
  MIC: > 80 µM
Aspergillus flavus [14]
  MIC: inactive
Salmonella typhi [15]
  diameter of the inhibition zone (DIZ): inactive
Curvularia lunata [16]
  MIC: 40 µM (≈ 28 µg/mL)
Pseudomonas aeruginosa [4]
  diameter of the inhibition zone (DIZ): inactive
Curvularia lunata [17]
  zone of inhibition at 20 µM: 10 mm
Mus musculus
  inhibition in vivo at 200 mg/kg: 20.9%
Bacillus cereus [5]
  diameter of the inhibition zone (DIZ): inactive
Staphylococcus aureus [6]
  diameter of the inhibition zone (DIZ): inactive
HCT-116
  IC50: Not Active
Curvularia lunata [18]
  zone of inhibition at 40 µM: 13 mm
Escherichia coli [19]
  zone of inhibition at 40 µM: 9 mm
Aspergillus niger [20]
  MIC: inactive
Salmonella typhi [7]; Salmonella enterica, ATCC 23564, 24 h, read-out: DIZ
  zone of inhibition at 80 µM: 9 mm
HepG2
  IC50: Not Active
Staphylococcus aureus [8]
  MIC: inactive
Trichoderma viride [21]
  zone of inhibition at 40 µM: 13 mm
Trichoderma viride [22]
  zone of inhibition at 80 µM: 17 mm
Escherichia coli [23]
  zone of inhibition at 20 µM: 7 mm
Bacillus cereus [9]
  MIC: inactive
Aspergillus flavus [24]
  inhibition zone (IZ): inactive
Trichoderma viride [25]
  MIC: 40 µM (≈ 28 µg/mL)
Curvularia lunata [26]
  zone of inhibition at 80 µM: 17 mm
Escherichia coli [10]; ATCC 35218, 24 h, read-out: DIZ
  zone of inhibition at 80 µM: 10 mm

## Nc1ccc(S(N)(=O)=O)cc1
Pseudomonas aeruginosa [1]
  MIC: inactive
Salmonella typhi [2]; Salmonella enterica subsp. enterica serovar Typhi
  MIC: inactive
Escherichia coli [3]
  MIC: inactive
Pseudomonas aeruginosa [4]
  diameter of the inhibition zone (DIZ): inactive
Bacillus cereus [5]
  diameter of the inhibition zone (DIZ): inactive
Staphylococcus aureus [6]
  diameter of the inhibition zone (DIZ): inactive
Salmonella typhi [7]
  diameter of the inhibition zone (DIZ): inactive
Staphylococcus aureus [8]
  MIC: inactive
Bacillus cereus [9]
  MIC: inactive
Escherichia coli [10]
  diameter of the inhibition zone (DIZ): inactive

## Cc1cc(C)nc(NS(=O)(=O)c2ccc(N)cc2)n1 [SULFAMETHAZINE]
Pseudomonas aeruginosa [1]
  MIC: inactive
Salmonella typhi [2]; [27]
  MIC: > 160 µM
Escherichia coli [3]; ATCC 35218, 24 h
  MIC: > 160 µM
Pseudomonas aeruginosa [4]
  diameter of the inhibition zone (DIZ): inactive
Bacillus cereus [5]
  diameter of the inhibition zone (DIZ): inactive
Staphylococcus aureus [6]
  diameter of the inhibition zone (DIZ): inactive
Salmonella typhi [7]
  diameter of the inhibition zone (DIZ): inactive
Staphylococcus aureus [8]
  MIC: inactive
Bacillus cereus [9]
  MIC: inactive
Escherichia coli [10]
  diameter of the inhibition zone (DIZ): inactive
